Source: ChEMBL document CHEMBL5247578, “Effective synthesis of benzimidazoles-imidazo[1,2-a]pyrazine conjugates: A comparative study of mono-and bis-benzimidazoles for antitumor activity” (Eur J Med Chem, 2019)

Assays:
[1] = n-Octanol/phosphate buffer partition coefficient, logP of the compound at pH 7.4 incubated for 85 mins by shake-flask method; format: physicochemical
Procedure, shortened: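 Octanol–water partition by shake-flask: n-octanol with 0.15 M phosphate buffer pH 7.4 at 10:1 volumes. Buffer-phase absorbance read before mixing, then shaken 50 min and centrifuged at 2500 rpm for 35 min. Buffer absorbance read again; P = (Ai−Af)/Af × Vw/Vo.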

[2] = test system: MDA-MB-468; test: Antiproliferative activity against human MDA-MB-468 cells assessed as cell growth inhibition at 10 uM incubated for 48 hrs by sulforhodamine B assay relative to control; format: functional
Procedure, shortened: (§1)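 NCI-60 single-dose screen at 10^-5 M. Cells grown in RPMI 1640 with 5% FBS and 2 mM L-glutamine, plated at 5,000–40,000 cells/well, and preincubated 24 h. Drug (DMSO stock) added and incubated 48 h at 37 °C, 5% CO2. Adherent cells fixed with cold TCA, stained with 0.4% SRB in 1% acetic acid, dye solubilized in 10 mM trizma base, A515 read. Percent growth taken against time-zero and untreated control.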

[3] = test system: Hs-578T; test: Antiproliferative activity against human Hs-578T cells assessed as cell growth inhibition at 10 uM incubated for 48 hrs by sulforhodamine B assay relative to control; format: functional; procedure, shortened: as §1
[4] = test system: MDA-MB-231; test: Antiproliferative activity against human MDA-MB-231 cells assessed as cell growth inhibition at 10 uM incubated for 48 hrs by sulforhodamine B assay relative to control; format: functional; procedure, shortened: as §1
[5] = test system: UO-31; test: Antiproliferative activity against human UO-31 cells assessed as cell growth inhibition at 10 uM incubated for 48 hrs by sulforhodamine B assay relative to control; format: functional; procedure, shortened: as §1
[6] = test system: SN12C; test: Antiproliferative activity against human SN12C cells assessed as cell growth inhibition at 10 uM incubated for 48 hrs by sulforhodamine B assay relative to control; format: functional; procedure, shortened: as §1
[7] = test system: RXF 393; test: Antiproliferative activity against human RXF 393 cells assessed as cell growth inhibition at 10 uM incubated for 48 hrs by sulforhodamine B assay relative to control; format: functional; procedure, shortened: as §1
[8] = test system: ACHN; test: Antiproliferative activity against human ACHN cells assessed as cell growth inhibition at 10 uM incubated for 48 hrs by sulforhodamine B assay relative to control; format: functional
Procedure, shortened: (§2)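 Single-dose NCI-60 prescreen at 10^-5 M. Cells in RPMI 1640 with 5% FBS and 2 mM L-glutamine, seeded 5,000–40,000 cells/well with 24 h preincubation, then drug exposure for 48 h at 37 °C under 5% CO2. Growth read by SRB staining of TCA-fixed cells at 515 nm against time-zero and untreated controls. Negative growth values denote cell kill.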

[9] = test system: A498; test: Antiproliferative activity against human A498 cells assessed as cell growth inhibition at 10 uM incubated for 48 hrs by sulforhodamine B assay relative to control; format: functional; procedure, shortened: as §2
[10] = test system: 786-0; test: Antiproliferative activity against human 786-0 cells assessed as cell growth inhibition at 10 uM incubated for 48 hrs by sulforhodamine B assay relative to control; format: functional; procedure, shortened: as §2
[11] = test system: NCI/ADR-RES; test: Antiproliferative activity against human NCI/ADR-RES cells assessed as cell growth inhibition at 10 uM incubated for 48 hrs by sulforhodamine B assay relative to control; format: functional; procedure, shortened: as §1
[12] = test system: OVCAR-8; test: Antiproliferative activity against human OVCAR-8 cells assessed as cell growth inhibition at 10 uM incubated for 48 hrs by sulforhodamine B assay relative to control; format: functional; procedure, shortened: as §1
[13] = test system: OVCAR-5; test: Antiproliferative activity against human OVCAR-5 cells assessed as cell growth inhibition at 10 uM incubated for 48 hrs by sulforhodamine B assay relative to control; format: functional; procedure, shortened: as §1
[14] = test system: UACC-62; test: Antiproliferative activity against human UACC-62 cells assessed as cell growth inhibition at 10 uM incubated for 48 hrs by sulforhodamine B assay relative to control; format: functional; procedure, shortened: as §1
[15] = test system: SK-MEL-2; test: Antiproliferative activity against human SK-MEL-2 cells assessed as cell growth inhibition at 10 uM incubated for 48 hrs by sulforhodamine B assay relative to control; format: functional; procedure, shortened: as §1
[16] = test system: LOX IMVI; test: Antiproliferative activity against human LOX IMVI cells assessed as cell growth inhibition at 10 uM incubated for 48 hrs by sulforhodamine B assay relative to control; format: functional; procedure, shortened: as §1
[17] = test system: U-251; test: Antiproliferative activity against human U-251 cells assessed as cell growth inhibition at 10 uM incubated for 48 hrs by sulforhodamine B assay relative to control; format: functional; procedure, shortened: as §1
[18] = test system: SNB-75; test: Antiproliferative activity against human SNB-75 cells assessed as cell growth inhibition at 10 uM incubated for 48 hrs by sulforhodamine B assay relative to control; format: functional; procedure, shortened: as §1
[19] = test system: SNB-19; test: Antiproliferative activity against human SNB-19 cells assessed as cell growth inhibition at 10 uM incubated for 48 hrs by sulforhodamine B assay relative to control; format: functional; procedure, shortened: as §1
[20] = test system: SW-620; test: Antiproliferative activity against human SW620 cells assessed as cell growth inhibition at 10 uM incubated for 48 hrs by sulforhodamine B assay relative to control; format: functional; procedure, shortened: as §1
[21] = test system: KM12; test: Antiproliferative activity against human KM12 cells assessed as cell growth inhibition at 10 uM incubated for 48 hrs by sulforhodamine B assay relative to control; format: functional; procedure, shortened: as §1
[22] = test system: HCT-15; test: Antiproliferative activity against human HCT-15 cells assessed as cell growth inhibition at 10 uM incubated for 48 hrs by sulforhodamine B assay relative to control; format: functional
Procedure, shortened: (§3)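 NCI-60 one-dose prescreen at 10^-5 M. Cells grown in RPMI 1640 with 5% FBS and 2 mM glutamine, preincubated 24 h, then exposed 48 h at 37 °C. Adherent lines TCA-fixed, SRB-stained, A515 read. Growth percent relative to time-zero and control; negative values mean cell kill.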

[23] = test system: HCT-116; test: Antiproliferative activity against human HCT-116 cells assessed as cell growth inhibition at 10 uM incubated for 48 hrs by sulforhodamine B assay relative to control; format: functional; procedure, shortened: as §3
[24] = test system: NCI-H522; test: Antiproliferative activity against human NCI-H522 cells assessed as cell growth inhibition at 10 uM incubated for 48 hrs by sulforhodamine B assay relative to control; format: functional; procedure, shortened: as §1
[25] = test system: NCI-H226; test: Antiproliferative activity against human NCI-H226 cells assessed as cell growth inhibition at 10 uM incubated for 48 hrs by sulforhodamine B assay relative to control; format: functional; procedure, shortened: as §1
[26] = test system: EKVX; test: Antiproliferative activity against human EKVX cells assessed as cell growth inhibition at 10 uM incubated for 48 hrs by sulforhodamine B assay relative to control; format: functional; procedure, shortened: as §3
[27] = test system: SR; test: Antiproliferative activity against human SR cells assessed as cell growth inhibition at 10 uM incubated for 48 hrs by sulforhodamine B assay relative to control; format: functional; procedure, shortened: as §1
[28] = test system: MOLT-4; test: Antiproliferative activity against human MOLT-4 cells assessed as cell growth inhibition at 10 uM incubated for 48 hrs by sulforhodamine B assay relative to control; format: functional; procedure, shortened: as §1
[29] = test system: HL-60; test: Antiproliferative activity against human HL-60 cells assessed as cell growth inhibition at 10 uM incubated for 48 hrs by sulforhodamine B assay relative to control; format: functional; procedure, shortened: as §3
[30] = test system: CCRF-CEM; test: Antiproliferative activity against human CCRF-CEM cells assessed as cell growth inhibition at 10 uM incubated for 48 hrs by sulforhodamine B assay relative to control; format: functional; procedure, shortened: as §2
[31] = test system: HOP-92; test: Antiproliferative activity against human HOP-92 cells assessed as cell growth inhibition at 10 uM incubated for 48 hrs by sulforhodamine B assay relative to control; format: functional; procedure, shortened: as §3

Structure (SMILES)	logD at 1.417 h [1]	inhibition at 10 µM [2]	inhibition at 10 µM [3]	inhibition at 10 µM [4]	inhibition at 10 µM [5]	inhibition at 10 µM [6]	inhibition at 10 µM [7]	inhibition at 10 µM [8]	inhibition at 10 µM [10]	inhibition at 10 µM [11]	inhibition at 10 µM [12]	inhibition at 10 µM [13]	inhibition at 10 µM [14]	inhibition at 10 µM [15]	inhibition at 10 µM [16]	inhibition at 10 µM [17]	inhibition at 10 µM [18]	inhibition at 10 µM [19]	inhibition at 10 µM [20]	inhibition at 10 µM [21]	also measured
c1cn2cc(-c3ccc4ncn(C5CCCCC5)c4c3)nc(-c3ccc4ncn(C5CCCCC5)c4c3)c2n1	1.19	31.4%	43.3%	49.2%	68.8%	42.7%	16.8%	45.1%	34.3%	48.8%	59.5%	7.18%	51.9%	31.7%	67%	69%	25.4%	41.2%	35.6%	63.5%	inhibition at 10 µM [9]: 26.2%; inhibition at 10 µM [22]: 57.1%; inhibition at 10 µM [23]: 80.2%; inhibition at 10 µM [24]: 49.4%; inhibition at 10 µM [25]: 46.7%; inhibition at 10 µM [26]: 30.8%; inhibition at 10 µM [27]: 71.8%; inhibition at 10 µM [28]: 79.1%; inhibition at 10 µM [29]: 51%; inhibition at 10 µM [30]: 78.5%
CCc1ccc(-c2cn3ccnc3c(-c3ccc4ncn(Cc5ccccc5)c4c3)n2)cc1	1.96	17.2%	21.8%	43.2%	57.9%	22.5%	30.7%	44.7%	38.1%	41.2%	30.8%	14.9%	24.9%	14.8%	50.1%	46.1%	29.3%	20.9%	18.8%	45.7%	inhibition at 10 µM [22]: 74.7%; inhibition at 10 µM [23]: 61.2%; inhibition at 10 µM [24]: 45.9%; inhibition at 10 µM [25]: 1.48%; inhibition at 10 µM [31]: 36.1%; inhibition at 10 µM [26]: 39.7%; inhibition at 10 µM [27]: 49.9%; inhibition at 10 µM [28]: 54.2%; inhibition at 10 µM [29]: 39.6%; inhibition at 10 µM [30]: 49.7%
Clc1ccc(-c2cn3ccnc3c(-c3ccc4ncn(C5CCCCC5)c4c3)n2)cc1	1.51	10.6%	6.35%	15.3%	36.1%	13.5%	6.73%	5.45%	12.1%	11.1%	3.78%	0.84%	30.5%	10.9%	14.8%	11.3%	31.1%	15.8%	14%	10.6%	inhibition at 10 µM [22]: 15.5%; inhibition at 10 µM [23]: 7.34%; inhibition at 10 µM [24]: 19.8%; inhibition at 10 µM [25]: 19.4%; inhibition at 10 µM [31]: 30.5%; inhibition at 10 µM [26]: 13.1%; inhibition at 10 µM [27]: 18.5%; inhibition at 10 µM [28]: 8.87%; inhibition at 10 µM [29]: 15.6%; inhibition at 10 µM [30]: 11.4%
Fc1ccccc1-c1cn2ccnc2c(-c2ccc3ncn(C4CCCCC4)c3c2)n1	1.95	27.6%	5.26%	21.3%	22.9%	10.1%	12.3%	13.2%	2.94%	4.51%	14.1%	6.64%	38.2%	10.5%	5.77%	11.4%	29.7%	7.56%	9.53%	2.45%	inhibition at 10 µM [22]: 6.18%; inhibition at 10 µM [23]: 25.8%; inhibition at 10 µM [24]: 17.8%; inhibition at 10 µM [25]: 28.6%; inhibition at 10 µM [31]: 37%; inhibition at 10 µM [26]: 16%; inhibition at 10 µM [27]: 16.3%; inhibition at 10 µM [28]: 22.5%; inhibition at 10 µM [29]: 9.3%; inhibition at 10 µM [30]: 22.5%
